Data from ChEMBL document CHEMBL1687922, “Dipeptidyl peptidase IV dependent water-soluble prodrugs of highly lipophilic bicyclic nucleoside analogues” (J Med Chem, 2011).
In brackets after ≈: the same amount, converted by molar mass.

How the values were obtained:
Human alphaherpesvirus 3 [1] = test: Antiviral activity against Varicella zoster virus OKA infected in HEL cells assessed as reduction in virus induced cytopathicity; type: functional, organism-based; settings: Human alphaherpesvirus 3, OKA
In short: (§1)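 Confluent HEL fibroblast monolayers were infected with 20 PFU of VZV (Oka or YS strain). After 1-2 h adsorption, residual virus was removed and varying compound concentrations were added. Plaque formation was scored when untreated infected controls reached completion.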

[2] = Cytotoxicity against HEL cells assessed as inhibition of cell proliferation; type: cell-based; settings: human
[3] = Stability of the compound assessed as conversion of prodrug to 3-[(2R,4S, 5R)-4-hydroxy-5-(hydroxymethyl)oxolan-2-yl]-6-(4-pentylphenyl)furo[2, 3-d]pyrimidin-2-one in presence of Dipeptidyl-peptidase 4 and 20 % bovine serum; type: physicochemical; settings: cattle
In short: (§2)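 Prodrug at 50 μM in PBS (0.1% DMSO) at 37 °C; reaction started with purified CD26 (1.5 mU) or 20% human or bovine serum in PBS. Aliquots taken at time points were quenched in cold methanol on ice, centrifuged, and the supernatant analysed by reverse-phase RP-8 HPLC (NaH2PO4/heptanesulfonic acid pH 3.2 versus acetonitrile gradient) for prodrug, intermediates and parent.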

[4] = Aqueous solubility of the compound at 25 DegC after 24 hrs; type: physicochemical; settings: water
In short: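 Thermodynamic water solubility was measured at 25 °C after 24 h, typically as the mean of two measurements (variation <20%).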

[5] = Cytotoxicity against HEL cells assessed as alteration of cell morphology; type: cell-based; settings: human
In short: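 Uninfected HEL fibroblasts were exposed to the test compounds. MCC is the minimal concentration giving microscopically detectable alteration of cell morphology.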

[6] = Stability of the compound assessed as conversion of prodrug to 3-[(2R,4S, 5R)-4-hydroxy-5-(hydroxymethyl)oxolan-2-yl]-6-(4-pentylphenyl)furo[2, 3-d]pyrimidin-2-one in presence of Dipeptidyl-peptidase 4; type: physicochemical; in short: as §2
[7] = Stability of the compound assessed as conversion of prodrug to 3-[(2R,4S, 5R)-4-hydroxy-5-(hydroxymethyl)oxolan-2-yl]-6-(4-pentylphenyl)furo[2, 3-d]pyrimidin-2-one in presence of Dipeptidyl-peptidase 4 and 20 % human serum; type: physicochemical; in short: as §2
Human alphaherpesvirus 3 [8] = test: Antiviral activity against Varicella zoster virus YS infected in HEL cells assessed as reduction in virus induced cytopathicity; type: functional, organism-based; settings: Human alphaherpesvirus 3, YS; in short: as §1
[9] = Chemical stability of the compound in PBS buffer at pH 7.4 assessed as compound remaining after 24 hrs by HPLC; type: physicochemical; settings: read-out: Stability
In short: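 Prodrug was held in PBS pH 7.4 at room temperature for 24 h. Percent intact prodrug was determined by HPLC.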

[10] = Stability of the compound assessed as conversion of prodrug to 3-[(2R,4S, 5R)-4-hydroxy-5-(hydroxymethyl)oxolan-2-yl]-6-(4-pentylphenyl)furo[2, 3-d]pyrimidin-2-one in presence of Dipeptidyl-peptidase 4, 20 % murine serum and 2.5 uM DPPIV inhibitor vildagliptin; type: physicochemical; settings: mouse
In short: (§3)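 Prodrug conversion by purified DPPIV/CD26 or by human, bovine or murine serum (20% in PBS) was run with varying concentrations of vildagliptin. Prodrug, intermediate and parent were quantified by HPLC.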

[11] = Stability of the compound assessed as conversion of prodrug to 3-[(2R,4S, 5R)-4-hydroxy-5-(hydroxymethyl)oxolan-2-yl]-6-(4-pentylphenyl)furo[2, 3-d]pyrimidin-2-one in presence of Dipeptidyl-peptidase 4 and 2.5 uM DPPIV inhibitor vildagliptin; type: physicochemical; in short: as §3
[12] = Stability of the compound assessed as conversion of prodrug to 3-[(2R,4S, 5R)-4-hydroxy-5-(hydroxymethyl)oxolan-2-yl]-6-(4-pentylphenyl)furo[2, 3-d]pyrimidin-2-one in presence of Dipeptidyl-peptidase 4, 20 % bovine serum and 2.5 uM DPPIV inhibitor vildagliptin; type: physicochemical; settings: cattle; in short: as §3
Mus musculus = test: Bioavailability in mouse assessed as fold increase in 3-[(2R,4S, 5R)-4-hydroxy-5-(hydroxymethyl)oxolan-2-yl]-6-(4-pentylphenyl)furo[2, 3-d]pyrimidin-2-one level within 0 to 180 mins administered by oral gavage; type: ADME, organism-based; settings: in vivo
In short: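 Female mice received equimolar single oral gavage doses (parent […]) in 0.5% carboxymethylcellulose. Three mice per time point were sacrificed at 15, 30, 45, 60, 90, 120 and 180 min. Plasma was analysed for parent compound by HPLC with fluorescence detection, using relative peak areas. Fold increase in parent plasma levels over 0-180 min was calculated relative to the parent compound.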

Caco-2 = test: Stability in human CaCo-2 cells assessed as appearance of 3-[(2R,4S, 5R)-4-hydroxy-5-(hydroxymethyl)oxolan-2-yl]-6-(4-pentylphenyl)furo[2, 3-d]pyrimidin-2-one at the apical side of the cell; type: ADME, cell-based; settings: in the assay text read “basolateral side” for “apical side”
In short: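 CaCo-2 cells were seeded at 1.5 × 10⁵ cells/well in upper cups of dual-chamber 24-well trays in DMEM with 10% FBS and grown to confluence (~3 days). Upper medium was replaced with DMEM containing compound at 100 μM; bottom medium was replaced with PBS. Upper and bottom cups were sampled at 0-7 and 24 h into cold methanol and analysed by HPLC.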

[13] = Stability of the compound assessed as conversion of prodrug to 3-[(2R,4S, 5R)-4-hydroxy-5-(hydroxymethyl)oxolan-2-yl]-6-(4-pentylphenyl)furo[2, 3-d]pyrimidin-2-one in presence of Dipeptidyl-peptidase 4, 20 % human serum and 2.5 uM DPPIV inhibitor vildagliptin; type: physicochemical; in short: as §3
[14] = Aqueous solubility of the compound at 25 DegC after 4 hrs; type: physicochemical; settings: water

SMILES	EC50 (Human alphaherpesvirus 3 [1])	CC50 [2]	Activity [3]	solubility at 24 h [4]	MCC [5]	Activity [6]	Activity [7]	EC50 (Human alphaherpesvirus 3 [8])	remaining at 24 h [9]	Activity [10]	Activity [11]	Activity [12]	fold change (FC) (Mus musculus)	Activity (Caco-2)	Activity [13]	solubility at 4 h [14]
CCCCCc1ccc(-c2cc3cn([C@H]4C[C@H](O)[C@@H](COC(=O)[C@@H](NC(=O)[C@@H]5CCCN5C(=O)[C@@H](N)CC(=O)O)C(C)C)O4)c(=O)nc3o2)cc1	32 nM	52000 nM	Not Active	15 mg/mL (≈ 21.1 mM)	> 5 µM	Active	Not Active	73 nM	> 95%							
CCCCCc1ccc(-c2cc3cn([C@H]4C[C@H](O)[C@@H](COC(=O)[C@@H](NC(=O)[C@@H]5CCCN5C(=O)[C@@H](N)C(C)C)C(C)C)O4)c(=O)nc3o2)cc1	89 nM	> 100000 nM		1.2 mg/mL (≈ 1.73 mM)	> 2 µM			154 nM	> 95%	Not Active	Not Active	Not Active	13	Active	Not Active	
CCCCCc1ccc(-c2cc3cn([C@H]4C[C@H](O)[C@@H](COC(=O)[C@H](Cc5ccccc5)NC(=O)[C@@H]5CCCN5C(=O)[C@@H](N)C(C)C)O4)c(=O)nc3o2)cc1	13 nM	40000 nM	Active		> 0.5 µM		Active	10 nM	52%							1.1 mg/mL (≈ 1.48 mM)
CCCCCc1ccc(-c2cc3cn([C@H]4C[C@H](OC(=O)[C@@H](NC(=O)[C@@H]5CCCN5C(=O)[C@@H](N)C(C)C)C(C)C)[C@@H](COC(=O)[C@@H](NC(=O)[C@@H]5CCCN5C(=O)[C@@H](N)C(C)C)C(C)C)O4)c(=O)nc3o2)cc1	127 nM	50000 nM		77 mg/mL (≈ 77.8 mM)	> 5 µM			260 nM	> 95%				12			
CCCCCc1ccc(-c2cc3cn([C@H]4C[C@H](O)[C@@H](COC(=O)[C@@H](NC(=O)[C@@H]5CCCN5C(=O)[C@@H](N)CC(N)=O)C(C)C)O4)c(=O)nc3o2)cc1	42 nM	56000 nM		39 mg/mL (≈ 55 mM)	> 5 µM	Active		85 nM	> 95%							
CCCCCc1ccc(-c2cc3cn([C@H]4C[C@H](O)[C@@H](COC(=O)[C@@H](NC(=O)[C@@H]5CCCN5C(=O)[C@@H](N)CCCCN)C(C)C)O4)c(=O)nc3o2)cc1	18 nM	29000 nM		55 mg/mL (≈ 76.1 mM)	> 5 µM	Active		22 nM	> 95%				15			
CCCCCc1ccc(-c2cc3cn([C@H]4C[C@H](O)[C@@H](COC(=O)[C@H](C)NC(=O)[C@@H]5CCCN5C(=O)[C@@H](N)C(C)C)O4)c(=O)nc3o2)cc1	6 nM	44000 nM	Active		> 0.5 µM		Active	3 nM	74%							6.1 mg/mL (≈ 9.16 mM)
CCCCCc1ccc(-c2cc3cn([C@H]4C[C@H](OC(=O)[C@@H](NC(=O)[C@@H]5CCCN5C(=O)[C@@H](N)C(C)C)C(C)C)[C@@H](CO)O4)c(=O)nc3o2)cc1	18 nM	17000 nM		5.2 mg/mL (≈ 7.49 mM)	60 µM			16 nM	> 95%				7			
CCCCCc1ccc(-c2cc3cn([C@H]4C[C@H](O)[C@@H](CO)O4)c(=O)nc3o2)cc1 [CF1743]				0.018 mg/mL (≈ 0.0452 mM)	> 20 µM											
CCCCCc1ccc(-c2cc3cn([C@H]4C[C@H](O)[C@@H](COC(=O)[C@H](CC(C)C)NC(=O)[C@@H]5CCCN5C(=O)[C@@H](N)C(C)C)O4)c(=O)nc3o2)cc1	9 nM	31000 nM	Active		> 0.5 µM		Active	6 nM	69%				11			14 mg/mL (≈ 19.8 mM)
